The full list was thinned out, with hits kept by preference.
Fibroblast inh: blocks proliferation of human lung fibroblasts | LL 47 human lung fibroblast viability, ATP luminescence; stronger effect = lower value | viability, % at 10 µM | actives 1.1% (n = 85,000);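 active = viability at or below 50% in the single dose screen; inactive = viability above 50%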;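 note: compound exposure lasted 72 h before the ATP readout; 100% = median luminescence of untreated cell-only wells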
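Assay system: human lung fibroblast line LL 47, low passage. Input: 1,150 fibroblasts seeded per well. Times: overnight cell rest, 72 h compound treatment at 37 °C. Evaluation: % viability of median cell-only signal. Technique: luminescent ATP detection, CellTiter-Glo. Control set: cell-only wells, no compound.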
H69AR growth 86K: blocks growth of human H69AR lung tumor cells; viability, % at 10 µM; actives 6% (n = 85,000); H69AR lung tumor viability, ATP luminescence, 72 h; stronger effect = lower value;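 active = viability at or below 40%; inactive = viability above 40%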;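 note: multidrug resistant small cell line overexpressing MRP-1 efflux transporter; 100% = mean luminescence of untreated control wells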
HUVEC inhibit: blocks proliferation of human endothelial cells | HUVEC proliferation, CellTiter-Glo luminescence, 72 h; stronger effect = lower value | viability, % at 10 µM (by protocol) | actives 1.1% (n = 86,000);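 active = viability at or below 30%; inactive = viability above 30%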;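 note: 100% = median luminescence of DMSO-only cell control wells on each plate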
HCT116 bCat-KO: beta-catenin-lacking colon tumor cell growth suppression. actives 1.5% (n = 140,000). HCT116 beta-catenin knockout viability, CellTiter-Glo, 60 h; stronger effect = lower value. viability, % at 10 µM;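 active = viability at or under a set limit, the compound median less 4 SD, cut at about 6% in these data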;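 note: 0% = Hyamine 1622 control at 20 µM and 100% = untreated cell control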
HCT116 PTEN-null: PTEN-deleted cell growth suppression | HCT116 PTEN-null viability, CellTiter-Glo, 60 h; stronger effect = lower value | viability, % at 10 µM | actives 1.2% (n = 140,000) | AID 827;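 active = viability at or below a set limit, 4 SD under the median of all tested compounds, cut at about 3.7% in these data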;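 note: PTEN knockout HCT116 line with beta catenin targeted HCT116 as companion control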
Phagocytosis inh: inhibitors of macrophage phagocytosis; AID 1029; J774A.1 macrophage IgG-bead phagocytosis, imaging; actives 0.07% (n = 110,000); inhibition, % at 5 µM;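 active = inhibition above the mean of the plate negative controls plus 5 SD, cut at about 13% in these data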;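 note: phagocytic index as fraction of beads internalized from green versus red external bead signal; plate controls were DMSO negative control for no effect and cytochalasin-D positive control for full effect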
* hit, by the source's call; nt = not tested or not shown.

SMILES | Fibroblast inh | H69AR growth 86K | HUVEC inhibit | HCT116 bCat-KO | HCT116 PTEN-null | Phagocytosis inh
CCOc1ccccc1C(=O)Nc1cc(Cl)ccc1O | 99 | 30* | 50 | 57 | 66 | -1
CCN(CC)S(=O)(=O)c1ccc(N/N=C/c2cc(OC)ccc2O)nc1 | nt | nt | nt | 2.7* | 5 | -3
Cc1cc(C)nc(SCC(=O)c2ccc3c(c2)OCCO3)n1 | nt | nt | nt | 99 | 99 | 0
CCn1c(=O)c2c3c(sc2n2c(=S)[nH]nc12)CCC3 | 96 | 90 | 93 | 97 | 90 | -2
Cc1cccc(NC2=C(Cl)C(=O)OC2NC(=O)c2ccccc2)c1 (centres undefined) | 94 | 95 | 93 | 88 | 97 | 2
CC1(c2cc(C(F)(F)F)n3nc(C(=O)O)cc3n2)CC1 | 97 | 49 | 93 | 98 | 97 | nt
CCOC(=O)c1c(C)oc2c1c(C(c1cccnc1)N1CCCCC1)c(O)c1ccccc12 (centres undefined) | 54 | 7.3* | 48 | 25 | 23 | 0
CC(=O)N1CCc2c(sc(NC(=O)C3CC3)c2-c2nc3ccccc3s2)C1 | 88 | 50 | 70 | 6.0* | 20 | -1
Cc1nn(-c2ccccc2)c2c1C1(C(=O)N(C)c3ccccc31)C(C#N)=C(N)O2 (centres undefined) | 93 | 42 | 90 | 27 | 44 | -2
O=C1c2cccc3c(N4CCCCC4)ccc(c23)C(=O)N1c1ccc(Cl)cn1 | 98 | 31* | 79 | nt | nt | nt
COC(=O)Cc1cc(=O)n2[nH]c(C)c(-c3ccccc3)c2n1 | 95 | 99 | 90 | 105 | 106 | nt
Cc1[nH][nH]c(=O)c1C(c1ccc(-c2ccc(Cl)c(Cl)c2)o1)c1c(C)[nH][nH]c1=O | 69 | 30* | 38 | 49 | 43 | 0
CN1CCN(c2cc(-c3ccccc3)nc3cc(-c4ccc(F)cc4)nn23)CC1 | nt | nt | nt | 3.8* | 1.3* | 2
Cn1cc([N+](=O)[O-])c(C(=O)N(Cc2ccccc2)Cc2ccccc2)n1 | nt | nt | nt | 93 | 101 | 2
N#C/C(=C(/O)COC(=O)CCc1ccc(S(=O)(=O)N2CCOCC2)cc1)c1nc2ccccc2[nH]1 | 90 | 41 | 76 | 5.7* | 4 | 6
O=C(CC1c2ccccc2Oc2ccccc21)N1CCN(c2ccccn2)CC1 | 110 | 38* | 97 | 62 | 57 | nt
CCn1c(N)c(C(=O)NC)sc1=S | 97 | 20* | 95 | 55 | 61 | -3
Cn1c(C(=O)Nc2ccc3c(c2)OCO3)cc2c(=O)n(C)c3ccccc3c21 | 57 | 31* | 72 | 81 | 78 | 3
O=C1C2C3C=CC(C4CC34)C2C(=O)N1Cc1ccco1 (centres undefined) | nt | nt | nt | 94 | 98 | nt
Cn1c(=O)n(Cc2ccccc2F)c(=O)c2c1nc1n2CCCN1CCc1ccccc1 | 94 | nt | 90 | 106 | 91 | 0
Clc1cccc(/C=N/Nc2ncnc3ccccc23)c1 | nt | nt | nt | 2.8* | 7 | 3
CCOc1ccc(-c2nnn(CC(=O)NCc3ccco3)n2)cc1OCC | 104 | 67 | 104 | 93 | 95 | nt
COc1ccccc1NC(=O)C(Sc1ccccc1)c1ccccc1 (centres undefined) | nt | nt | nt | 83 | 73 | -2
CC(NC(=O)Nc1cccc([N+](=O)[O-])c1)(C(F)(F)F)C(F)(F)F | nt | nt | nt | 25 | 10 | 1
O=C(Nc1ccc(-c2nc3ccccc3o2)c(O)c1)c1cc(-n2cnnc2)ccc1Cl | 99 | 21* | 95 | 82 | 61 | -1
SMILES | Fibroblast inh | H69AR growth 86K | HUVEC inhibit | HCT116 bCat-KO | HCT116 PTEN-null | Phagocytosis inh
N#C/C(C(=O)N1CCCC1)=C1/N=C(N)c2ccccc21 | nt | nt | nt | 84 | 94 | 0
COc1ccc2c(c1)-c1c(ssc1=S)C(C)(C)N2C(=O)CSC1=NCCS1 | nt | nt | nt | 62 | 54 | -1
Cc1ccc(NC(=S)N(Cc2cccs2)Cc2cc3cccc(C)c3[nH]c2=O)cc1 | nt | nt | nt | 77 | 75 | -13
O=c1[nH]c(N2CCN(c3ccccc3)CC2)nc2c1CCCC2 | 100 | 21* | 77 | 106 | 107 | 0
CCc1nc(Nc2ccncc2)c2oc3ccccc3c2n1 | 58 | 97 | 99 | 2.0* | 1.7* | 0
Cc1nc(-c2ccccc2)sc1-c1nc(-c2ccncc2)ncc1S(=O)(=O)c1ccccc1 | nt | nt | nt | 9 | 8 | -2
COc1ccc(C2=NOC(C(=O)NCc3ccccc3)C2)cc1 (centres undefined) | 83 | 44 | 62 | 69 | 82 | nt
Cc1cc(SCC#N)n2nc(C)c(-c3ccccc3)c2n1 | 74 | 26* | 53 | 82 | 74 | 0
COc1ccc(-c2nn3c(-c4ccccc4)nnc3s2)cc1 | 91 | 35* | 73 | 91 | 80 | nt
O=c1c(=O)n(O)c2ccccc2n1O | 107 | 88 | 101 | 97 | 104 | nt
CC(=O)Nc1nc(COc2ccccc2)cs1 | 89 | 90 | 74 | 81 | 93 | 0
COc1ccc(-n2c(SCCC#N)nnc2-c2cc(Cl)ccc2OC)cc1Cl | 62 | 24* | 51 | 18 | 12 | nt
CN1Cc2cc(C(=O)c3cc(Cl)cc(CSc4ncccn4)c3O)cnc2NC1=O | 51 | 25* | 52 | 22 | 22 | nt
O=C(c1cc(-c2ccncc2)nc2ccc(Br)cc12)N1CCN(c2ccccn2)CC1 | 94 | 22* | 57 | 60 | 63 | 0
COc1cccc2cc(-c3cn4ccc(C)cc4n3)c(=O)oc12 | 100 | 82 | 95 | nt | nt | nt
COc1ccc(S(=O)(=O)N2CCCCCC2)cc1N(C)S(=O)(=O)c1ccc(Cl)cc1 | nt | nt | nt | 62 | 65 | nt
CCOc1ccc(C(=O)C(CCC(CN(C)C)C(=O)c2ccc(OCC)cc2)CN(C)C)cc1 (centres undefined) | nt | nt | nt | 1.1* | 1.3* | nt
[O-]/C(=C(\C(=S)Nc1cccc2ccccc12)[n+]1ccccc1)c1ccc2c(c1)OCCO2 | 95 | 94 | 91 | 80 | 78 | 2
CC1=C(C(=O)OCc2ccccc2)C(c2cccnc2)c2c(n(C)c(=O)n(C)c2=O)N1 (centres undefined) | nt | nt | nt | 94 | 106 | nt
CCCCOc1ccc(Br)cc1/C(C)=N/NC1=NCCN1 | 23* | 83 | 7.1* | 2.4* | 2.9* | nt
COC(=O)C1=C(C)N(CCCC(=O)O)C(=O)NC1c1cccs1 (centres undefined) | nt | nt | nt | 0.4* | 0.5* | nt
COc1c2c(nc3occc13)C(CCC(C)(C)O)(OC)C(O)CC2 (centres undefined) | 102 | 90 | 93 | 92 | 92 | 0
c1ccc(-c2nnc(-c3ccccn3)nc2NC2CCCCC2)cc1 | 19* | 37* | 18* | 4.0* | 7 | -2
CCOC(=O)C1(CCSC)NC(c2ccco2)C2C(=O)N(C)C(=O)C21 (centres undefined) | 93 | 98 | 103 | 96 | 103 | -2
O=c1c2ccccc2c2c(O)nc(-c3ccccc3)n2n1Cc1ccccc1 | nt | nt | nt | 88 | 82 | 0
COc1cccc(CNCc2ccc(SC)cc2)c1OC | nt | nt | nt | 98 | 90 | nt
Cc1c(-c2nc(N)nc(Nc3ccc(F)cc3)n2)oc2ccccc12 | 81 | 21* | 59 | 85 | 86 | 0
CC(NC(=O)C1CCN(S(=O)(=O)c2cnc[nH]2)CC1)c1ccccc1 (centres undefined) | nt | nt | nt | 87 | 106 | -3

Assay outcomes from PubChem BioAssay.
